From ChEMBL document CHEMBL1125330, “N-substituted pyrazino[2,3-c][1,2,6]thiadiazine 2,2-dioxides. A new class of diuretics” (J Med Chem, 1992)

How the values were obtained:
Settings in all cases: in vivo
[1] = test system: Rattus norvegicus; assay: Mean Chlorine excretion in rats when compound administered at 10 mg/kg po and vehicle dosed at 33.59 umol/kg; format: ADME, organism-based; set-up: dose 10 mg/kg, route oral
In short: (§1)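 Male Sprague-Dawley rats (HC/CFY, 175-200 g), no food or water for 18 h before and during the test. Single gavage dose (2.5-160 mg/kg; vehicle 1% carboxymethyl cellulose/0.1% Tween 80, 0.5 mL/100 g bw), then distilled water 2.5 mL/100 g bw po. Individual metabolic cages, 6 h urine. K+ by flame photometry, Cl- colorimetric, as mequiv/6 h/kg bw; unpaired Student t-test vs control.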

[2] = test system: Rattus norvegicus; assay: Mean Chlorine excretion in rats when compound administered at 5 mg/kg po and vehicle dosed at 16.79 umol/kg; format: ADME, organism-based; set-up: dose 5 mg/kg, route oral; in short: as §1
[3] = test system: Rattus norvegicus; assay: Mean Chlorine excretion in rats when compound administered at 0 mg/kg po and vehicle dosed at 0 umol/kg; format: ADME, organism-based; set-up: dose 0 mg/kg, route oral
[4] = test system: Rattus norvegicus; assay: Mean Chlorine excretion in rats when compound administered at 80 mg/kg po and vehicle dosed at 268.71 umol/kg; format: ADME, organism-based; set-up: dose 80 mg/kg, route oral; in short: as §1
[5] = test system: Rattus norvegicus; assay: Mean potassium excretion in rats when compound administered at 20 mg/kg po and vehicle dosed at 67.18 umol/kg; format: ADME, organism-based; set-up: dose 20 mg/kg, route oral; in short: as §1
[6] = test system: Rattus norvegicus; assay: Mean potassium excretion in rats when compound administered at 40 mg/kg po and vehicle dosed at 134.35 umol/kg; format: ADME, organism-based; set-up: dose 40 mg/kg, route oral; in short: as §1
[7] = test system: Rattus norvegicus; assay: Mean potassium excretion in rats when compound administered at 5 mg/kg po and vehicle dosed at 16.79 umol/kg; format: ADME, organism-based; set-up: dose 5 mg/kg, route oral
In short: (§2)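 Male Sprague-Dawley rats (HC/CFY, 175-200 g) fasted and water-deprived 18 h before and during the test. Dosed by gavage at 2.5-160 mg/kg in 1% carboxymethyl cellulose/0.1% Tween 80, 0.5 mL/100 g bw. Immediately hydrated with water (2.5 mL/100 g bw, po). Urine collected 6 h in metabolic cages; Na+ and K+ by flame photometry; mean mequiv/6 h/kg bw; nonpaired Student t-test.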

[8] = test system: Rattus norvegicus; assay: Mean potassium excretion in rats when compound administered at 80 mg/kg po and vehicle dosed at 268.71 umol/kg; format: ADME, organism-based; set-up: dose 80 mg/kg, route oral; in short: as §2
[9] = test system: Rattus norvegicus; assay: Urinary sodium 2 hr after the compound was administered 10 mg/kg po in rat; format: ADME, organism-based, Urine; set-up: dose 10 mg/kg, route oral
In short: (§3)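 Onset and duration study in fasted, water-loaded male Sprague-Dawley rats housed two per metabolic cage, six pairs per group. Single oral dose given, then water 2.5 mL/100 g po. Urine volume and sodium (flame photometry) measured over 0-1, 1-2, 2-3, 3-4 and 4-6 h intervals. Mean values compared with vehicle by Student t-test.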

[10] = test system: Rattus norvegicus; assay: Urinary sodium 3h after the compound was administered 10 mg/kg po in rat; format: ADME, organism-based, Urine; set-up: dose 10 mg/kg, route oral; in short: as §3
[11] = test system: Rattus norvegicus; assay: Urinary sodium 4 hr after the compound was administered 10 mg/kg po in rat; format: ADME, organism-based, Urine; set-up: dose 10 mg/kg, route oral; in short: as §3
[12] = test system: Rattus norvegicus; assay: Urinary sodium 6 hr after the compound was administered 10 mg/kg po in rat; format: ADME, organism-based, Urine; set-up: dose 10 mg/kg, route oral; in short: as §3
[13] = test system: Rattus norvegicus; assay: Mean potassium excretion in rats when compound administered at 0 mg/kg po and vehicle dosed at 0 umol/kg; format: ADME, organism-based; set-up: dose 0 mg/kg, route oral; in short: as §1
[14] = test system: Rattus norvegicus; assay: Mean potassium excretion in rats when compound administered at 10 mg/kg po and vehicle dosed at 33.59 umol/kg; format: ADME, organism-based; set-up: dose 10 mg/kg, route oral; in short: as §1
[15] = test system: Rattus norvegicus; assay: Mean sodium excretion in rats when compound administered at 0 mg/kg po and vehicle dosed at 0 umol/kg; format: ADME, organism-based; set-up: dose 0 mg/kg, route oral; in short: as §2
[16] = test system: Rattus norvegicus; assay: Mean sodium excretion in rats when compound administered at 10 mg/kg po and vehicle dosed at 33.59 umol/kg; format: ADME, organism-based; set-up: dose 10 mg/kg, route oral; in short: as §2
[17] = test system: Rattus norvegicus; assay: Mean sodium excretion in rats when compound administered at 2.5 mg/kg po and vehicle dosed at 8.4 umol/kg; format: ADME, organism-based; set-up: dose 2.5 mg/kg, route oral; in short: as §2
[18] = test system: Rattus norvegicus; assay: Mean sodium excretion in rats when compound administered at 20 mg/kg po and vehicle dosed at 67.18 umol/kg; format: ADME, organism-based; set-up: dose 20 mg/kg, route oral; in short: as §2
[19] = test system: Rattus norvegicus; assay: Mean sodium excretion in rats when compound administered at 40 mg/kg po and vehicle dosed at 134.35 umol/kg; format: ADME, organism-based; set-up: dose 40 mg/kg, route oral; in short: as §2
[20] = test system: Rattus norvegicus; assay: Mean sodium excretion in rats when compound administered at 5 mg/kg po and vehicle dosed at 16.79 umol/kg; format: ADME, organism-based; set-up: dose 5 mg/kg, route oral; in short: as §2
[21] = test system: Rattus norvegicus; assay: Mean sodium excretion in rats when compound administered at 80 mg/kg po and vehicle dosed at 268.71 umol/kg; format: ADME, organism-based; set-up: dose 80 mg/kg, route oral; in short: as §2

Structure (SMILES): NS(=O)(=O)c1cc2c(cc1Cl)NCNS2(=O)=O [HYDROCHLOROTHIAZIDE]
- Cl- [1]: 4.44 m equiv 6hr-1 kg-1 (body weight)-1
- Cl- [2]: 4.88 m equiv 6hr-1 kg-1 (body weight)-1
- Cl- [3]: 0.78 m equiv 6hr-1 kg-1 (body weight)-1
- Cl- [4]: 4.88 m equiv 6hr-1 kg-1 (body weight)-1
- K [5]: 1.43 m equiv 6hr-1 kg-1 (body weight)-1
- K [6]: 1.64 m equiv 6hr-1 kg-1 (body weight)-1
- K [7]: 1.23 m equiv 6hr-1 kg-1 (body weight)-1
- K [8]: 1.57 m equiv 6hr-1 kg-1 (body weight)-1
- Urinary Na+ [9]: 0.39 m equiv
- Urinary Na+ [10]: 0.17 m equiv
- Urinary Na+ [11]: 0.16 m equiv
- Urinary Na+ [12]: 0.24 m equiv
- K [13]: 0.53 m equiv 6hr-1 kg-1 (body weight)-1
- K [14]: 1.14 m equiv 6hr-1 kg-1 (body weight)-1
- Na [15]: 0.32 m equiv 6hr-1 kg-1 (body weight)-1
- Na [16]: 2.86 m equiv 6hr-1 kg-1 (body weight)-1
- Na [17]: 2.14 m equiv 6hr-1 kg-1 (body weight)-1
- Na [18]: 3.05 m equiv 6hr-1 kg-1 (body weight)-1
- Na [19]: 2.78 m equiv 6hr-1 kg-1 (body weight)-1
- Na [20]: 3.03 m equiv 6hr-1 kg-1 (body weight)-1
- Na [21]: 3.19 m equiv 6hr-1 kg-1 (body weight)-1
